According to ChEMBL document CHEMBL4130443, “Targeting breast cancer stem cells by novel HDAC3-selective inhibitors” (Eur J Med Chem, 2017):
Activity calls are given as the source filed them. The calls are words filed in the database; no cut-off is given here.

Legend:
Histone deacetylase 1 [1] = target: T1, Histone deacetylase 1 (Homo sapiens, UniProt Q13547); test: Inhibition of human HDAC1 using p53 (379 to 382 residues) derived fluorogenic peptide RHKKAc
[2] = target: Histone deacetylase 3/Nuclear receptor corepressor 2 (HDAC3/NCoR2) (Homo sapiens) (UniProt O15379+Q9Y618); test: Inhibition of human HDAC3/NCOR2 at 1 uM using p53 (379 to 382 residues) derived fluorogenic peptide RHKKAc; format: protein-complex assay
Outline: (§1)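 Isoform profiling run by a commercial vendor with compounds at 1 µM. Values are percent inhibition, each the average of two determinations.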

[3] = target: T2, Protein deacetylase HDAC6 (Homo sapiens) (UniProt Q9UBN7); test: Inhibition of human HDAC6 at 1 uM using p53 (379 to 382 residues) derived fluorogenic peptide RHKKAc; outline: as §1
T2 sequence (whole entry): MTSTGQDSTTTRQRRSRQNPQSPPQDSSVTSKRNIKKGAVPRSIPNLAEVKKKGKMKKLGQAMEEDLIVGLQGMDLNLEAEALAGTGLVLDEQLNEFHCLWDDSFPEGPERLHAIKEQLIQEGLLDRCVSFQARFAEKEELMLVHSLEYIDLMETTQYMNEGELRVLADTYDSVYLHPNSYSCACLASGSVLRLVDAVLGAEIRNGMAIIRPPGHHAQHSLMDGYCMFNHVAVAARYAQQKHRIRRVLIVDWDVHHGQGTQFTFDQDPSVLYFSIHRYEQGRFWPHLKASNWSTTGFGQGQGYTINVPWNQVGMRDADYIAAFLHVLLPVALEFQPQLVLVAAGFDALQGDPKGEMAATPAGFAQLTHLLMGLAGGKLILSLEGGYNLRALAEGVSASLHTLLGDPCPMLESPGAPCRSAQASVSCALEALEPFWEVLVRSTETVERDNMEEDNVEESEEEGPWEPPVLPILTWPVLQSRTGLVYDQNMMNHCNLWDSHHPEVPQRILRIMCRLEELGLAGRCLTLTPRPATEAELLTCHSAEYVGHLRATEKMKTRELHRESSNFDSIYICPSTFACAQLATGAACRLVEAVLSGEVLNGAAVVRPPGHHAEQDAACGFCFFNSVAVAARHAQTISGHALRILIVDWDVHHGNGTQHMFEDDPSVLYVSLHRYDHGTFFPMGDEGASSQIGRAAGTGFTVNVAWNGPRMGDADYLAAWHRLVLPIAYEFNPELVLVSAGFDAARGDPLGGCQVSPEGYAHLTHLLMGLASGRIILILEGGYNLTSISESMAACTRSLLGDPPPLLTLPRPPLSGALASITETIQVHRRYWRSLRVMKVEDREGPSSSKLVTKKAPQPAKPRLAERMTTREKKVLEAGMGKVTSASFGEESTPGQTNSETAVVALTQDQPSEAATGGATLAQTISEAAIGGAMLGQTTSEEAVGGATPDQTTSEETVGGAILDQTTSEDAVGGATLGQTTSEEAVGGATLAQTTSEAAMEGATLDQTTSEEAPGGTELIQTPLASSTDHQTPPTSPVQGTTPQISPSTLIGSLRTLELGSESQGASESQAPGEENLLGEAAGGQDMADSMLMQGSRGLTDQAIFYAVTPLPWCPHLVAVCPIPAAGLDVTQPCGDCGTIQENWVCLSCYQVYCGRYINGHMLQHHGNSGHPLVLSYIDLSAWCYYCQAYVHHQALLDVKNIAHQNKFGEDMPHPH

[4] = target: Histone deacetylase 4 (Homo sapiens) (UniProt P56524); test: Inhibition of human HDAC4 at 1 uM using Boc-Lys(trifluoroacetyl)-AMC substrate; outline: as §1
Histone deacetylase 1 [5] = target: T1, Histone deacetylase 1; test: Inhibition of human HDAC1 at 1 uM using p53 (379 to 382 residues) derived fluorogenic peptide RHKKAc; outline: as §1
MDA-MB-231 [6] = test: Inhibition of mammosphere formation of human MDA-MB-231 cells incubated for 7 days; settings: MDA-MB-231, 168 h
MDA-MB-231 [7] = test: Effect on beta-catenin mRNA expression in human MDA-MB-231 cells at 0.5 to 5 uM by RT-PCR method; format: cell-based; settings: mda-mb-231, 5 µM
Outline: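 Monolayer cells treated at graded concentrations. Total RNA isolated with TRIzol. β-catenin mRNA assessed by RT-PCR with β-actin as reference.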

MDA-MB-231 [8] = test: Inhibition of tumorogenicity of human MDA-MB-231 cells xenografted in NOD/SCID mouse injected with cells pretreated with 5 uM compound for 48 hrs assessed as reduction in tumor incidence at 100 mg/kg, po dosed via gavage once daily starting on day 2 post injection and continuing through day 12; format: functional, organism-based
Outline: (§2)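 Cells pretreated 48 h with 5 µM compound or DMSO, trypsinized and injected at 50,000 cells/0.1 ml in 50% Matrigel into the left 4th inguinal mammary fat pad of female NOD/SCID mice (N = 10 per group). Dosed 100 mg/kg by oral gavage once daily in 0.5% methylcellulose/0.1% Tween 80 in water. Caliper volume = (width² x length) x 0.52. Incidence by log-rank test, volume at day 27 by t-test.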

[9] = target: Histone deacetylase 3 (Homo sapiens) (UniProt O15379); test: Inhibition of HDAC3 in human MDA-MB-231 cells assessed as reduction in beta-catenin expression at 0.5 to 5 uM by immunoblotting; format: cell-based
Outline: (§3)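 Monolayer cells treated in 5% FBS at graded concentrations. Lysed in SDS/EDTA/Tris pH 8.1 buffer, equal protein immunoblotted with primary antibodies 1:1000 overnight at 4°C. Detected by ECL for phospho-Akt, β-catenin and histone H3 pan/H3K9 acetylation.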

[10] = target: Histone deacetylase 3 (Homo sapiens) (UniProt O15379); test: Inhibition of HDAC3 in human MDA-MB-231 cells assessed as increase in histone H3 acetylation at 0.5 to 5 uM by immunoblotting; format: cell-based; outline: as §3
MDA-MB-231 [11] = test: Growth inhibition of human MDA-MB-231 cells incubated for 48 to 72 hrs by crystal violet staining based assay; format: functional, cell-based
Outline: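 Cells plated at 5000/well and left overnight, then treated in 5% FBS for 24, 48 and 72 h. Washed with PBS, stained 20 min with 0.5% crystal violet in 20% methanol, stain solubilized in 2% SDS, absorbance read at 550. Growth inhibition calculated as (1-Nt/Nc) x 100 against vehicle wells. N = 6.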

Histone deacetylase 2 = Histone deacetylase 2 (Homo sapiens, UniProt Q92769); test: Inhibition of human HDAC2 using p53 (379 to 382 residues) derived fluorogenic peptide RHKKAc
MDA-MB-231 [12] = test: Inhibition of cancer stem cell subpopulation of human MDA-MB-231 cells assessed as CD44+/CD24low subpopulation level at 0.1 to 5 uM by flow cytometry; format: functional, cell-based
Outline: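 Cells exposed to DMSO or compound at graded concentrations, then harvested and washed in stain buffer. Stained with FITC- or phycoerythrin-conjugated anti-CD44 and anti-CD24 for 30 min on ice in the dark, resuspended in PBS, and CD44+/CD24low fraction read by flow cytometry.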

MDA-MB-231 [13] = test: Induction of tumor growth dela of human MDA-MB-231 cells xenografted in NOD/SCID mouse injected with cells pretreated with 5 uM compound for 48 hrs assessed as reduction in tumor volume at 100 mg/kg, po dosed via gavage once daily starting on day 2 post injection and continuing through day 26; format: functional, organism-based; outline: as §2

Histone deacetylase 3 (Homo sapiens), sequence (O15379 whole entry): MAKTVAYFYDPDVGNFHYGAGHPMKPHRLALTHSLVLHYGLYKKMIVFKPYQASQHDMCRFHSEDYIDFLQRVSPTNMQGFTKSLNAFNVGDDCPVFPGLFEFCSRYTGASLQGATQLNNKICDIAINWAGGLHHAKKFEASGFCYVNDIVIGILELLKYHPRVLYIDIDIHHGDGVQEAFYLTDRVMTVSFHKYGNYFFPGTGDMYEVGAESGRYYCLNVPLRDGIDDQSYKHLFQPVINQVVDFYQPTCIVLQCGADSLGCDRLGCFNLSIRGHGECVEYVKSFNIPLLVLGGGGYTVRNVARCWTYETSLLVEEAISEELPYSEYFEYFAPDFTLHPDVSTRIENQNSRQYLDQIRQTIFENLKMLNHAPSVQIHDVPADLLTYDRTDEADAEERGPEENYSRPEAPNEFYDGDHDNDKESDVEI
T1 sequence (Q13547 whole entry, the tested form may be a part): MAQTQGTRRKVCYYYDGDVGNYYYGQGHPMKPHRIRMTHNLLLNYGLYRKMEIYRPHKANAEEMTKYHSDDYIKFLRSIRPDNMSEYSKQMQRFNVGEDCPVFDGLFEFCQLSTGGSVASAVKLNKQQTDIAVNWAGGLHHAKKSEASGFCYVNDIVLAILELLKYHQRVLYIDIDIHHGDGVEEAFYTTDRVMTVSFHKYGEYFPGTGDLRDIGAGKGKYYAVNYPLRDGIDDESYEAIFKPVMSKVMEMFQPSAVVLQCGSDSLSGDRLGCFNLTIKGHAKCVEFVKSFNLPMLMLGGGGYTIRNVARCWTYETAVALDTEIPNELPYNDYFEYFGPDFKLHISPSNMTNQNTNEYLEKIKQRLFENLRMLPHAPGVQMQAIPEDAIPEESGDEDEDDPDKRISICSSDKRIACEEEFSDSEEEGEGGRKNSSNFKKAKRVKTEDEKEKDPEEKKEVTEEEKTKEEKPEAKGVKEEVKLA
Histone deacetylase 2, sequence (Q92769 whole entry, the tested form may be a part): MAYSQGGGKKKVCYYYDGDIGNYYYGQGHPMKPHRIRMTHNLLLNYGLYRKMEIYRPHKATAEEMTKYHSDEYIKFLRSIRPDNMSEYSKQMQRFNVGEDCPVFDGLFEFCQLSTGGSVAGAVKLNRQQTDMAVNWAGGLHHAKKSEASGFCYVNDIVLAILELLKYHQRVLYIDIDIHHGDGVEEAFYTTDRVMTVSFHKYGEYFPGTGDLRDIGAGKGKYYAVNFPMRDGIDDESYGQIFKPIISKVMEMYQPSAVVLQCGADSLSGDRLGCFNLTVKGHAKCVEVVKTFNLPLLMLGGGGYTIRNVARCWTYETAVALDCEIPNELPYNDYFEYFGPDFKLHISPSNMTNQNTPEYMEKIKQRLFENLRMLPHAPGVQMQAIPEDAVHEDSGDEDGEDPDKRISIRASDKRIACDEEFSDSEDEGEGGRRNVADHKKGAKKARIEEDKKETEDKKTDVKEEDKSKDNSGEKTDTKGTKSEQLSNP
Histone deacetylase 4 (Homo sapiens), sequence (P56524 whole entry, the tested form may be a part): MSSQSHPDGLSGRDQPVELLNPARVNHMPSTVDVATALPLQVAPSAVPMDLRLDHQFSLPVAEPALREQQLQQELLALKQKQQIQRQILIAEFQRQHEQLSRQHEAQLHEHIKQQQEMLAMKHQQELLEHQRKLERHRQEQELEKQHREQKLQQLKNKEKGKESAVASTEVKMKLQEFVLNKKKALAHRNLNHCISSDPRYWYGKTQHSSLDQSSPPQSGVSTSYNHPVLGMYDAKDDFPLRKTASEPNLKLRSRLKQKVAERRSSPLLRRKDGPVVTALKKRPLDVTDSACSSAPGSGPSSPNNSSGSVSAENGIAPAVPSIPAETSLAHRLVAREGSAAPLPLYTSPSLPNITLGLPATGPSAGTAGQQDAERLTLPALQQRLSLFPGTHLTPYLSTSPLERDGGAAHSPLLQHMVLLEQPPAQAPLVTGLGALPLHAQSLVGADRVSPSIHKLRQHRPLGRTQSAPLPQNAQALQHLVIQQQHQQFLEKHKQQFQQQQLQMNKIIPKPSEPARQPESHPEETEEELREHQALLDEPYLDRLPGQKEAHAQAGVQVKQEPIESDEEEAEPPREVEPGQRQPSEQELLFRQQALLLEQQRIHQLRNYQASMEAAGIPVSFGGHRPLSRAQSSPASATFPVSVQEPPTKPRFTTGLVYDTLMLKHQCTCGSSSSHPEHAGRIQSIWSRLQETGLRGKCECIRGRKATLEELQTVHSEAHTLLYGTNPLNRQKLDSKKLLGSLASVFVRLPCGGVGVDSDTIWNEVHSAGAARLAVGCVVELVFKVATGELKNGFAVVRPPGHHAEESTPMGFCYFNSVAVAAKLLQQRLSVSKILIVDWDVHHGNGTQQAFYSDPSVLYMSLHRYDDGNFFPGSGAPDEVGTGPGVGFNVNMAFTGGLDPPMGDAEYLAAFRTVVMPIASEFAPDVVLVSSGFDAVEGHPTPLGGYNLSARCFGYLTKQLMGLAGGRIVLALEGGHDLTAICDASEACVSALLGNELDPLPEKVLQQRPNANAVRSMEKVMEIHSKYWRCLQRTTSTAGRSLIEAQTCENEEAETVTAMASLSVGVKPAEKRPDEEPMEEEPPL

## CC(C)(C(=O)Nc1ccc(C(=O)Nc2ccc(F)cc2N)cc1)c1ccccc1
Histone deacetylase 1 [1]
  IC50: > 10 µM
[2]
  inhibition: 87%
[3]
  inhibition: 4%
[4]
  inhibition: 0%
Histone deacetylase 1 [5]
  inhibition: 8%
MDA-MB-231 [6]
  IC50: 0.5 to 1 µM
MDA-MB-231 [7]
  Activity: Non-Toxic
MDA-MB-231 [8]
  inhibition: Active
[9]
  inhibition: Dose-dependent effect
[10]
  inhibition: Dose-dependent effect
MDA-MB-231 [11]
  IC50: ≥ 10 µM
Histone deacetylase 2
  IC50: > 10 µM
MDA-MB-231 [12]
  inhibition: Dose-dependent effect
MDA-MB-231 [13]
  Activity: Active
